Assay outcomes: PubChem BioAssay, The Scripps Research Institute Molecular Screening Center
TAAR1 ag: human TAAR1 agonism | CHO RD-HGA16 TAAR1, Fluo-8 calcium fluorescence; vehicle wells 0%, saturating PEA agonist 100% | 360,000 tested, 0.99% active | AID 624467 | activation, % at 3 µM;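 active = activation above the mean activation of all test compounds in the run plus 3 SD, cut at about 38% in these data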
Target sequence (Q96RJ0 whole entry, looked up): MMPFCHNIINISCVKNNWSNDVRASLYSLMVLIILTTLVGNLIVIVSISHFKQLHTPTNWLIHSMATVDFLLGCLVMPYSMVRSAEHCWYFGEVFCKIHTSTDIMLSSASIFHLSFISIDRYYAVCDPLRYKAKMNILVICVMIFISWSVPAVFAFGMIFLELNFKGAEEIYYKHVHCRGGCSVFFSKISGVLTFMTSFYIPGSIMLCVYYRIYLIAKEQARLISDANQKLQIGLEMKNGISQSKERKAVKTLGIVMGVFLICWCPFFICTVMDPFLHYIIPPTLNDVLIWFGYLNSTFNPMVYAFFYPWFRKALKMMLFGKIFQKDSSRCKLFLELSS
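Test system: RD-HGA16 (CHO) cells co-expressing Gα16 and hTAAR1 | Doses: Single dose, 3 µM | Schedule: 17-24 h seeding, 75 min 37 °C dye, 30 min RT | Evaluation: % activation from peak over basal fluorescence ratio, DMSO-to-PEA scaled | Technique: Kinetic Fluo-8 calcium fluorescence | Benchmarks: Low control DMSO, high control PEA (EC100)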
TAAR1 antagonist: human TAAR1 antagonism | Q96RJ0 | CHO RD-HGA16 TAAR1, Fluo-8 calcium fluorescence, antagonist | inhibition, % at 3 µM | 360,000 tested, 1.5% active | AID 624466;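 active = inhibition above a per-plate cutoff, the mean inhibition of test compounds on that plate plus 3 SD, cut at about 49% in these data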;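 also: 0% = DMSO plus EC80 beta-PEA response and 100% = DMSO alone without agonist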
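test system = CHO RD-HGA16 cells bearing hTAAR1 | replication = singlicate | controls = DMSO-only wells and EC80 β-PEA-stimulated wells | reagent = EC80 β-phenethylamine stimulus | read-out basis = percent inhibition of PEA-evoked calcium signal, max/basal emission ratio | schedule = seeding 17-24 h prior, 75-min 37 °C, 30-min RT dye loading | signal = kinetic Fluo-8 calcium fluorescence measurement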
rCAG binder: r(CAG) repeat RNA binding | TO-PRO-1 dye displacement fluorescence | AID 651821 | 370,000 tested, 1.3% active | inhibition, % at 3 µM;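 active = inhibition above the plate cutoff, the mean of all test compounds on that plate plus 3 SD, cut at about 35% in these data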;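 also: 0% = DMSO alone and 100% = 100 µM mitoxantrone as full dye displacement; higher means more dye released from RNA so lower well fluorescence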
NS3 helicase inh: blocks Hepatitis C virus NS3 helicase unwinding | 290,000 tested, 0.56% active | AID 1800 | NS3 helicase DNA unwinding, Cy5 molecular beacon fluorescence | inhibition, % at 10.9 µM;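 active = inhibition above the mean of all tested compounds plus 3 SD, set per campaign, cut at about 35% in these data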;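 also: 0% = DMSO wells and 100% = thioflavine S control wells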
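Test system: hepatitis C virus NS3 helicase domain fragment enzyme. Also added: annealed dual-labelled DNA beacon duplex, ATP-started. Timing: 60 min unwinding reaction at 25 °C after ATP addition. Technique: Cy5 fluorescence. Measure: % inhibition of unwinding.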
HCV core dimer: blocks dimerization of HCV core protein | TR-FRET GST/Flag-core106 dimerization, 1536-well | inhibition, % at 5 µM | 300,000 tested, 0.33% active | AID 1899;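 active = inhibition above the mean of all tested compounds plus 3 SD, set per screening campaign, cut at about 45% in these data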
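System – GST-tagged and Flag-tagged HCV core protein residues 1-106 · Repeats – one well for each compound · Technique – TR-FRET 671 and 617 nm emission · Doses – one concentration, 5 µM, in 0.5% DMSO · Times – 4 h, 22.5 °C incubation · Also added – Eu donor and XL665 acceptor anti-tag antibodies · Measure – percent inhibition of core106 dimerization signal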
rCAG bind conf: r(CAG) RNA repeat binding, confirmation; TO-PRO-1 dye displacement fluorescence; 4,300 tested, 70% active; shares compounds with rCAG binder; inhibition, % at 3 µM;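 active = inhibition above a per-plate cutoff, the mean inhibition of sample wells plus 3 SD, cut at about 35% in these data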;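 also: loss of TO-PRO-1 fluorescence as compound displaces dye from 1x1 AA loop RNA; 0% = DMSO only wells and 100% = 100 µM mitoxantrone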
dCAG dye counter: counter-screen for rCAG RNA binders: DNA CAG dye complex inhibitors; shares compounds with rCAG binder; d(CAG) DNA oligo TO-PRO-1 dye displacement, fluorescence; inhibition, % at 3 µM; 4,300 tested, 94% active;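 active = inhibition above its plate's cutoff, the mean test-well inhibition plus 3 SD, cut at about 4.8% in these data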;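 also: 0% = DNA dye mix with DMSO and 100% = 100 µM mitoxantrone; hits displace the dye from DNA and so lower well fluorescence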
dCAG dye DR: DNA CAG dye complex inhibition, dose response counter-screen | DNA CAG/GTC duplex TO-PRO-1 dye displacement fluorescence | IC50, µM | 250 tested, 20% active | shares compounds with rCAG binder; in the data active = IC50 below about 10 µM
The depositor's hits bear a star; i = inactive; x = not tested or not shown. Sampled rows, rich in hits. Any-hit rate of the full collection: about 3.7%.

SMILES	TAAR1 ag	TAAR1 antagonist	rCAG binder	NS3 helicase inh	HCV core dimer	rCAG bind conf	dCAG dye counter	others
CC(C)CCN(CCC(C)C)C/C(O)=C(\C#N)c1nc(-c2ccccc2)cs1	2	-6	5	3	4	x	x
Cc1cc(C)cc(Nc2nc3ccccc3c(=O)[nH]2)c1	14	4	41*	-3	-4	14	16*
COC(=O)C1=C(C)N(Cc2ccc(C(F)(F)F)cc2)C(=NCC2CC2)NC1c1ccccc1 (stereo not drawn)	28	45	7	x	x	x	x
COc1ccc(-c2cc3ccc(OCc4nn[nH]n4)cc3oc2=O)cc1OC	19	-16	35*	7	0	19	4.7*
Cc1ccc(SCC(=O)N2CCOCC2)cc1	4	-5	40*	1	0	1	2
CCC(=O)NNc1nc2c(C)cc(C)cc2s1	1	-23	0	6	-2	x	x
C#CCN1CC(N(C)CCOC(=O)CSc2ccccc2)CS1(=O)=O (stereo not drawn)	x	x	-1	x	x	x	x
CCOC(=O)c1ccccc1-c1csc(NS(=O)(=O)c2ccc(Cl)cc2)n1	-2	7	76*	7	23	70*	33*	dCAG dye DR=i
COc1ccc(-n2nc(C(=O)NCC(=O)N3CCOCC3)c3ccccc3c2=O)cc1Cl	8	14	3	0	-2	x	x
N#Cc1ccc(OC[C@@H](O)CN2CCC(C(O)(c3ccccc3)c3ccccc3)CC2)cc1	x	x	3	x	x	x	x
O=C(Cc1nnc(NC(=O)c2ccccc2)s1)N/N=C/c1ccco1	0	-10	71*	23	8	6	5.7*
CCCc1cc2c(-c3ccccc3)cc(=O)oc2cc1OCc1ccc(C(=O)O)o1	9	20	57*	8	20	73*	27*	dCAG dye DR=i
OCCNc1ncnc2c1c(-c1ccccc1)c(-c1ccccc1)n2Cc1ccco1	21	12	-4	-12	-6	x	x
Cc1ccc(NC(=O)Nc2nnc(-c3ccncc3)s2)cc1C	12	29	60*	-4	18	49*	17*
CCOC(=O)c1c(-c2ccccc2)csc1NC(=O)/C(C#N)=C\c1ccc(O)c(OC)c1	29	37	49*	x	x	64*	36*
COc1ccc(S(=O)(=O)Nc2cc(SCC(=O)O)c(O)c3ccccc23)cc1	1	-6	38*	35	-16	48*	18*
COc1ccc(-c2csc(NC(=O)CS(=O)(=O)c3ccccc3)n2)c(OC)c1	4	-8	7	x	x	x	x
CCOC(=O)C1=C(C)N=c2sc(=Cc3cc(Cl)c(OCC(=O)O)c(Cl)c3)c(=O)n2C1c1cccc(OC)c1 (stereo not drawn)	2	-2	50*	x	x	85*	54*
O=C(/C=C/c1ccc(Cl)cc1)Nc1ccc(N2CCCCC2)cc1	0	-5	-1	1	4	x	x
CC1(C)CCC(C)(C)c2cc(NC(=O)c3ccc(C(=O)O)cc3)ccc21	x	x	53*	x	x	36*	7.5*
O=C(Nc1cccc(S(=O)(=O)N2CCCCC2)c1)c1ccc(Cl)nc1	13	20	4	x	x	x	x
Cc1c(C(=O)N2CCCCC2)c(S(=O)(=O)NCCc2ccccc2)c(C)n1C	24	-19	-4	-5	11	x	x
CC(C)N1CCCCC(NC(=O)Cc2ccccc2)C1=O (stereo not drawn)	x	x	0	x	x	x	x
C/C(=N\NC(=O)c1ccccc1)c1ccccc1F	10	8	0	-13	-5	x	x
COc1ccc(OC)c(/C=c2\sc3nc(-c4cccs4)nn3c2=O)c1	11	14	8	16	4	x	x
SMILES	TAAR1 ag	TAAR1 antagonist	rCAG binder	NS3 helicase inh	HCV core dimer	rCAG bind conf	dCAG dye counter	others
CC1CCc2nc3ccc(S(=O)(=O)N4CCC(C(=O)NCc5ccccc5Cl)CC4)cc3c(C(=O)O)c2C1 (stereo not drawn)	0	-4	47*	3	29	54*	21*
COc1ccc(S[C@]2(C(=O)N3CCOCC3)CC(=O)N(S(=O)(=O)c3ccc(F)cc3)[C@@H]2c2ccc(OC)cc2)cc1	x	x	12	x	x	x	x
Cc1noc(NS(=O)(=O)c2ccc(NC(=O)COc3ccccc3)cc2)c1C	8	13	9	0	3	x	x
N#CCSc1n[nH]c2nc3c(c(=O)n12)C1(CCCC1)Cc1ccccc1-3	8	1	50*	9	5	55*	18*	dCAG dye DR=i
O=C(NCc1n[nH]c(=S)n1-c1ccc(Cl)c(Cl)c1)c1ccc(S(=O)(=O)N2CCCCC2)cc1	2	-6	36*	-13	-5	30	11*
CC1(C(=O)NS(=O)(=O)Cc2cccc(Cl)c2)CCN1C(=O)C1(c2ccc(Cl)cc2)CC1 (stereo not drawn)	5	-15	54*	x	x	45*	11*
CC(C)CC(=O)Nc1nnc(-c2ccco2)s1	7	-10	1	9	-1	x	x
COc1ccccc1/C=N\NC(=O)c1cccc(S(=O)(=O)N(C)C)c1	x	x	0	x	x	x	x
COc1ccccc1CCC(=O)Nc1ccc(S(=O)(=O)Nc2nccs2)cc1	1	3	37*	x	1	28	9.2*
Cc1ccc(S(=O)(=O)Nc2nc(-c3ccc(F)cc3)cs2)cc1	-2	-24	62*	16	6	56*	15*
CC(C)(C)OC(=O)NCc1ccccc1/C=C/S(=O)(=O)NCc1ccc(F)cc1	x	x	1	x	x	x	x
Cc1c(OC(C(=O)O)c2ccccc2)ccc2c(-c3ccccc3)cc(=O)oc12 (stereo not drawn)	1	-14	37*	16	19	38*	9.0*
O=C(Nc1ccc(Cl)c(Cl)c1)Nc1ccccc1NS(=O)(=O)c1cccs1	11	18	42*	16	6	33	9.4*
CCOc1cc(/C=N/N=C2/NC(=O)C(CC(=O)O)S2)ccc1OCc1ccccc1Cl (stereo not drawn)	10	-9	64*	-8	19	46*	13*
CCS(=O)(=O)C1=NN2C(=N)/C(=C\c3ccc(OC(=O)c4ccco4)c(OC)c3)C(=O)N=C2S1	-1	-13	52*	13	4	80*	47*
